The source of these data is ChEMBL document CHEMBL5696442, “Discovery of type II inhibitors of TGFβ-activated kinase 1 (TAK1) and mitogen-activated protein kinase kinase kinase kinase 2 (MAP4K2)” (J Med Chem, 2015).

Assay [1] deals with Tyrosine-protein kinase ABL1 (Homo sapiens, UniProt P00519). The experiment in a line: Inhibition of ABL ACT labeling site in human Huh-7 cell lysate at 1 uM by KiNativ Profiling analysis relative to control. Type of assay: subcellular.
The target in assay [2] is Tyrosine-protein kinase CSK (Homo sapiens, UniProt P41240). The experiment in a line: Inhibition of CSK ACT labeling site harbouring VSDFGLTKEASSTQDTGKLPVK in human Huh-7 cell lysate at 1 uM by KiNativ Profiling analysis relative to control. The assay is classed as subcellular.
The target of assay [3] is Serine/threonine-protein kinase mTOR (Homo sapiens) (UniProt P42345). Briefly: Inhibition of FRAP ATP labeling site in human Huh-7 cells at 1 uM by KiNativ Profiling analysis relative to control. Type of assay: cell-based.
Assay [4] addresses Ribosomal protein S6 kinase alpha-3 (Homo sapiens) (UniProt P51812). The experiment in a line: Inhibition of RSK2 domain2 Protein Kinase Domain in human A-375 cells at 0.05 uM by KiNativ Profiling analysis relative to control. Type of assay: cell-based.
Assay [5] has as its target T1, Aurora kinase A (Homo sapiens) (UniProt O14965).
T1 sequence (whole entry): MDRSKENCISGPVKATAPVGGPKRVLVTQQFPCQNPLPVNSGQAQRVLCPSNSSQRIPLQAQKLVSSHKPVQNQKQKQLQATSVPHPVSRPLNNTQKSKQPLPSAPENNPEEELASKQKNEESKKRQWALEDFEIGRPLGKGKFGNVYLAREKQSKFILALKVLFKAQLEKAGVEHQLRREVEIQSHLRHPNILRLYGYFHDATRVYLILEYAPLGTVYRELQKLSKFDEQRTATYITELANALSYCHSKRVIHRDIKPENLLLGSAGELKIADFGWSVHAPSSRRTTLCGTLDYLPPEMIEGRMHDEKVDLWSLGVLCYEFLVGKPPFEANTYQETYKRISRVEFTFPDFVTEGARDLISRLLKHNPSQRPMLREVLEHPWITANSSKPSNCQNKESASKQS
The experiment in a line: Inhibition of AurA Lys2 labeling site in human A-375 cells at 0.5 uM by KiNativ Profiling analysis relative to control. Type of assay: cell-based. Summed up: (§1)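 Intact A375 melanoma cells were treated with compound at 5 or 0.5 μM, then lysed. Lysate kinases were labeled with a lysine-reactive ATP or ADP-biotin probe (KiNativ). Inhibition is read as protection of each kinase labeling site from probe labeling.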

The target of assay [6] is Tyrosine-protein kinase ABL2 (Homo sapiens, UniProt P42684). The experiment in a line: Inhibition of ARG ACT labeling site in human A-375 cells at 0.5 uM by KiNativ Profiling analysis relative to control. Type of assay: cell-based. The essentials:
as §1

For assay [7], the target named is Serine/threonine-protein kinase 26 (Homo sapiens) (UniProt Q9P289). Briefly: Inhibition of MST4 Lys1 labeling site in human A-375 cells at 0.5 uM by KiNativ Profiling analysis relative to control. Type of assay: cell-based.
For assay [8], the target named is T2, Mitogen-activated protein kinase kinase kinase 2 (Homo sapiens) (UniProt Q9Y2U5).
T2 sequence (whole entry): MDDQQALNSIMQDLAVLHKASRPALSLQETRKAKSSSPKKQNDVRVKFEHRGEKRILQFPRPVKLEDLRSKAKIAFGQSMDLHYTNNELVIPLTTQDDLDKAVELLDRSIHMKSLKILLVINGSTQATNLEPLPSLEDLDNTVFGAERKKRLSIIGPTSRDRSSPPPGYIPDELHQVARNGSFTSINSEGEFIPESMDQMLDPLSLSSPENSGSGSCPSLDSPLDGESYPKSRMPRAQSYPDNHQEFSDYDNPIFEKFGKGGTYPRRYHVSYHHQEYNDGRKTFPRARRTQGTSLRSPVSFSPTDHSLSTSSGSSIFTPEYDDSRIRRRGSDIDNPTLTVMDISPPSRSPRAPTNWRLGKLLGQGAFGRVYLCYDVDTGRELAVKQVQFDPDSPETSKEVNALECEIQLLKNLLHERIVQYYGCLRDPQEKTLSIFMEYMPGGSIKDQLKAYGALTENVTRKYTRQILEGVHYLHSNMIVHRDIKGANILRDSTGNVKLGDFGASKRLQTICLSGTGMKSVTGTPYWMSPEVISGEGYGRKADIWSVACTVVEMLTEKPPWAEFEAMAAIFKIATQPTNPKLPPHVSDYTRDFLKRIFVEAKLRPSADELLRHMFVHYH
Briefly: Inhibition of MAP3K2 Lys2 labeling site in human A-375 cells at 5 uM by KiNativ Profiling analysis relative to control. The assay is classed as cell-based.

The target in assay [9] is Serine/threonine-protein kinase WNK1 (Homo sapiens) (UniProt Q9H4A3). The experiment in a line: Inhibition of Wnk1 ATP Loop labeling site in human A-375 cells at 5 uM by KiNativ Profiling analysis relative to control. The assay is classed as cell-based.
Assay [10] has the same target. The experiment in a line: Inhibition of Wnk1 ATP Loop labeling site in human A-375 cells at 0.05 uM by KiNativ Profiling analysis relative to control. The assay is classed as cell-based.
The target in assay [11] is DNA-PK/Ku70/Ku85 (Homo sapiens) (UniProt P78527+P12956+P13010). The experiment in a line: Inhibition of DNAPK ATP labeling site harbouring EHPFLVKGGEDLR in human A-375 cells at 5 uM by KiNativ Profiling analysis relative to control. The assay is classed as cell-based. Summed up: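 Live A375 melanoma cells were treated with compound at 0.5 or 5 μM, then lysed. Lysates were labeled with a lysine-reactive ATP or ADP-biotin probe. The read-out was protection of each kinase probe-labeling site from labeling, relative to control.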

Assay [12] deals with 3-phosphoinositide-dependent protein kinase 1 (Homo sapiens) (UniProt O15530). Briefly: Inhibition of PDK1 Protein Kinase Domain in human A-375 cells at 0.05 uM by KiNativ Profiling analysis relative to control.
The target in assay [13] is T3, Phosphatidylinositol 5-phosphate 4-kinase type-2 alpha (Homo sapiens) (UniProt P48426).
T3 sequence (whole entry): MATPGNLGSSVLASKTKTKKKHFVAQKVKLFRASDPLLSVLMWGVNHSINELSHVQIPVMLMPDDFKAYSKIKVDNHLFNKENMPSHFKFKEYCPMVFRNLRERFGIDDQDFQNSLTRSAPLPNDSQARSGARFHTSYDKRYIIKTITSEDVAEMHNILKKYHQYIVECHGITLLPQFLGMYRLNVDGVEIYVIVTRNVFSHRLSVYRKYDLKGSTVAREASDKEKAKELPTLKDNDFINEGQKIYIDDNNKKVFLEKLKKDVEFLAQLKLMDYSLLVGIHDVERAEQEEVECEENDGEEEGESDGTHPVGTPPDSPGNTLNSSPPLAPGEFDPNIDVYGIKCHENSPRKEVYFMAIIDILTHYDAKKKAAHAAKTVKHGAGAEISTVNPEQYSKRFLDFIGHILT
The experiment in a line: Inhibition of PIP4K2A ATP labeling site in human A-375 cells at 5 uM by KiNativ Profiling analysis relative to control. Type of assay: cell-based.

In assay [14] the target is Focal adhesion kinase 1 (Homo sapiens) (UniProt Q05397). The experiment in a line: Inhibition of FAK Lys1 labeling site in human A-375 cells at 0.5 uM by KiNativ Profiling analysis relative to control. The assay is classed as cell-based. The essentials:
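Live A375 melanoma cells were treated with compound at 5 or 0.5 μM, then lysed. Lysates were labeled with a lysine-reactive ATP or ADP-biotin probe. Read-out was the compound's protection of kinase labeling sites from probe labeling (KiNativ).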

Active and inactive are the calls of the source. The rule behind the calls is not given here.

Chain of Serine/threonine-protein kinase WNK1 (Homo sapiens) (Q9H4A3 whole entry, looked up): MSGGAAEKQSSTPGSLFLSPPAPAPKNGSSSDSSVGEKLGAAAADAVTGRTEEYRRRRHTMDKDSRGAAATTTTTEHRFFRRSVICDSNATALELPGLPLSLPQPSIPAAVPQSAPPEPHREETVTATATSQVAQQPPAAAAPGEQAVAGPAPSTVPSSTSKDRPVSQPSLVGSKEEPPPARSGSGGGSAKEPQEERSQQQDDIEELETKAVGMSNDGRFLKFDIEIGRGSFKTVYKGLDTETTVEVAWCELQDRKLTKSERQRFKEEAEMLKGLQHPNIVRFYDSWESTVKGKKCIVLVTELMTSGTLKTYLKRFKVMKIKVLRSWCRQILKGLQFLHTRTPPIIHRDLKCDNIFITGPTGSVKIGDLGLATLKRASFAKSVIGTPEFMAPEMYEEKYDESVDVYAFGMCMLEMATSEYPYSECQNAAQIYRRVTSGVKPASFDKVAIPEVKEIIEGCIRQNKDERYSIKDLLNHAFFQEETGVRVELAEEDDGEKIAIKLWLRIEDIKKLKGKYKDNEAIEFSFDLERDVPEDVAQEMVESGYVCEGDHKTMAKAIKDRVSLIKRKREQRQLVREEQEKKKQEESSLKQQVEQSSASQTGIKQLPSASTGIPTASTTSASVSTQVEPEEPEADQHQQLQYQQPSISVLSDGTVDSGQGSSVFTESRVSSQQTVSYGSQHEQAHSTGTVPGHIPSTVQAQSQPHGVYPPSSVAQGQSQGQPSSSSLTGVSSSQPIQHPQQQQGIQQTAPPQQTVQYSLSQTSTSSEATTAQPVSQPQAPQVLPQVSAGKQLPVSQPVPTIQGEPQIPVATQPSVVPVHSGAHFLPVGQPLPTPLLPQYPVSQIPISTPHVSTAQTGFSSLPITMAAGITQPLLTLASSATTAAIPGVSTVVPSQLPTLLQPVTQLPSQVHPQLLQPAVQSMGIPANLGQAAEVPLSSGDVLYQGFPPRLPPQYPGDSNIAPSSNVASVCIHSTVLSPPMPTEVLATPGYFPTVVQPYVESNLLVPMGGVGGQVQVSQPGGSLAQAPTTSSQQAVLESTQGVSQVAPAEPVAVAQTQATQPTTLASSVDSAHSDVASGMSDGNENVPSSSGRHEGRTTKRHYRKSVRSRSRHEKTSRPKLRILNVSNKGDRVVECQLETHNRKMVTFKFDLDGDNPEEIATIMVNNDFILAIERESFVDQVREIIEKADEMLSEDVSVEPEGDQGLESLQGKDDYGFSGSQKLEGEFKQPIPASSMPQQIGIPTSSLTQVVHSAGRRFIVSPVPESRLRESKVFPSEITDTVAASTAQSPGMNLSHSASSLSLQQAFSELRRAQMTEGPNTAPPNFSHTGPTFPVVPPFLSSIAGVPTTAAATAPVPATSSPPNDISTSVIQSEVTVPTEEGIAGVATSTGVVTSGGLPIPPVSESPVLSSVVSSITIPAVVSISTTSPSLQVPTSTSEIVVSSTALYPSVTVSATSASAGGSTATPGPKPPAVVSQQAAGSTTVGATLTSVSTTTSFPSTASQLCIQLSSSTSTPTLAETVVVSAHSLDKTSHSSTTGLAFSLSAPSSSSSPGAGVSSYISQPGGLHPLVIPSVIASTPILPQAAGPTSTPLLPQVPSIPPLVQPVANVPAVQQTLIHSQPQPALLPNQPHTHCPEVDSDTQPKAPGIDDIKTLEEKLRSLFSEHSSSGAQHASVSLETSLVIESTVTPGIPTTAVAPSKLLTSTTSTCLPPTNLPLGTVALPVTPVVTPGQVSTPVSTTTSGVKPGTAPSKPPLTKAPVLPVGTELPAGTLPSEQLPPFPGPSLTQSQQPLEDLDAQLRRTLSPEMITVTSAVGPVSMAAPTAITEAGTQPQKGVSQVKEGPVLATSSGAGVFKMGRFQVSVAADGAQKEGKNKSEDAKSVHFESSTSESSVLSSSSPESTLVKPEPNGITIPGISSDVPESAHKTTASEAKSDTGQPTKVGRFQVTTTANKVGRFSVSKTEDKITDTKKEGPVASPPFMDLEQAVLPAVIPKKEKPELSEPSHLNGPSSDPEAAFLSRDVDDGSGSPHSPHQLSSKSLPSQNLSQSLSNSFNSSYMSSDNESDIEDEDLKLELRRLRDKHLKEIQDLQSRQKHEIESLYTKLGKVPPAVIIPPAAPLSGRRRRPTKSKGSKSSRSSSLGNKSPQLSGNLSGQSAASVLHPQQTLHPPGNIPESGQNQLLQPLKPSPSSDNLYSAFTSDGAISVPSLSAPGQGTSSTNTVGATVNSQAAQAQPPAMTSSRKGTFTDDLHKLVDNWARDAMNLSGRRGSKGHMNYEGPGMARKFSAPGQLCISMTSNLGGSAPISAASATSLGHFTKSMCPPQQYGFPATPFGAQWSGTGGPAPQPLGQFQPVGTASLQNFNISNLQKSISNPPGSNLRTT
Chain of Serine/threonine-protein kinase 26 (Homo sapiens) (Q9P289 2-416 limits assumed): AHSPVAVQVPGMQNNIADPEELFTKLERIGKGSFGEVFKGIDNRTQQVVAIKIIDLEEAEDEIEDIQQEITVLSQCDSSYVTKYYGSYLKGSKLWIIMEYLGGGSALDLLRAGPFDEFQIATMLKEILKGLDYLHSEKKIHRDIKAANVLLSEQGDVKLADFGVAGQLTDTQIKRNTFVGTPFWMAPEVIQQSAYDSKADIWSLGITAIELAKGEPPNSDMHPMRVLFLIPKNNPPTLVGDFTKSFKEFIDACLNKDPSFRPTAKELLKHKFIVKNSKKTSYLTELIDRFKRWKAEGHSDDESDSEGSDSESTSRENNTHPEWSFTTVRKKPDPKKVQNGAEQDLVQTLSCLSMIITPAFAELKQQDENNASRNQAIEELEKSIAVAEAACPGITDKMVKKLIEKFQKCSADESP
Chain of 3-phosphoinositide-dependent protein kinase 1 (Homo sapiens) (O15530 whole entry, looked up, the tested form may be a part): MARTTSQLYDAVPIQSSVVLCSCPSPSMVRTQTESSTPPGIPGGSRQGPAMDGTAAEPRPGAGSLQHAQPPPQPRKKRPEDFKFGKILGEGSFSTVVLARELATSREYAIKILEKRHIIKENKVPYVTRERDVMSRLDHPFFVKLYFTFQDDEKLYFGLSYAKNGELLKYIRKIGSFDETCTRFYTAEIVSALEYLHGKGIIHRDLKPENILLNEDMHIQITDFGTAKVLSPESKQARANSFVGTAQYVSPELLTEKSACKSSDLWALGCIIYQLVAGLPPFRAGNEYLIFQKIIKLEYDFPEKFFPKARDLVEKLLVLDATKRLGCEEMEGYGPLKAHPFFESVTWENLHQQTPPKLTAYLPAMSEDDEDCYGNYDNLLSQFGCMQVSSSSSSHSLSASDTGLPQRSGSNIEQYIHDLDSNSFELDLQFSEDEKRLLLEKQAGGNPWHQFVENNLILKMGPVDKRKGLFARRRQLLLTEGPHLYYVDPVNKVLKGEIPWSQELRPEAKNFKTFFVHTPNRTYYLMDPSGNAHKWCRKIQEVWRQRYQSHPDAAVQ
Chain of Tyrosine-protein kinase ABL2 (P42684 whole entry): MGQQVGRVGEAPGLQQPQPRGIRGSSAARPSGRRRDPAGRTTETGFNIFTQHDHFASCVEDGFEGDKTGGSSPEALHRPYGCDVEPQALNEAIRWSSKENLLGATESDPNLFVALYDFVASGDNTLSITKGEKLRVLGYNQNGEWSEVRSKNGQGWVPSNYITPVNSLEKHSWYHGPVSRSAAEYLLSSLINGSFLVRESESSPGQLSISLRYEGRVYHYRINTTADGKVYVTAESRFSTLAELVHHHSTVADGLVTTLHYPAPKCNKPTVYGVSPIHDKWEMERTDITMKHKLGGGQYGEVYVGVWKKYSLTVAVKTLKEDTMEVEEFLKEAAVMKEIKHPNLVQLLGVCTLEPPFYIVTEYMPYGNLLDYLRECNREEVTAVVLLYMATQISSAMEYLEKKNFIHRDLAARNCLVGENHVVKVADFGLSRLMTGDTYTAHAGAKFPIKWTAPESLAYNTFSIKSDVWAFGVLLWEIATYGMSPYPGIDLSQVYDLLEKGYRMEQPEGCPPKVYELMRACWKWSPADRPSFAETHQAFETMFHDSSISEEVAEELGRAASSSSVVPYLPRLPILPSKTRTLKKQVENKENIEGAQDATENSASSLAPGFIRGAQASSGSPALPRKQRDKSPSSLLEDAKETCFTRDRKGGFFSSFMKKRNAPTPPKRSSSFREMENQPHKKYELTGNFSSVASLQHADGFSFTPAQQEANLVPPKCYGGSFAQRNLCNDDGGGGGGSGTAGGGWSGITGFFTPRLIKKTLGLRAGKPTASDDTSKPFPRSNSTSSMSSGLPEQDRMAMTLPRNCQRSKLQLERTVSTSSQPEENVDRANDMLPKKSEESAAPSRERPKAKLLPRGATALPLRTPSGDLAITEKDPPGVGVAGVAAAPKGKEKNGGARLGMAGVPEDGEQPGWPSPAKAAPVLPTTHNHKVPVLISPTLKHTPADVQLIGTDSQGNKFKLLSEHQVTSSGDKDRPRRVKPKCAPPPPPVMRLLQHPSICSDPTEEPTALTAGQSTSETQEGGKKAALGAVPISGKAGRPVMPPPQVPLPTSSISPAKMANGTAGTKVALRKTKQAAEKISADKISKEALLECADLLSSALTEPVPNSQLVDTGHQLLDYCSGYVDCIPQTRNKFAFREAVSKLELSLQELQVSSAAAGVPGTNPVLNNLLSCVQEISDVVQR
Chain of Tyrosine-protein kinase CSK (P41240 2-450 limits assumed): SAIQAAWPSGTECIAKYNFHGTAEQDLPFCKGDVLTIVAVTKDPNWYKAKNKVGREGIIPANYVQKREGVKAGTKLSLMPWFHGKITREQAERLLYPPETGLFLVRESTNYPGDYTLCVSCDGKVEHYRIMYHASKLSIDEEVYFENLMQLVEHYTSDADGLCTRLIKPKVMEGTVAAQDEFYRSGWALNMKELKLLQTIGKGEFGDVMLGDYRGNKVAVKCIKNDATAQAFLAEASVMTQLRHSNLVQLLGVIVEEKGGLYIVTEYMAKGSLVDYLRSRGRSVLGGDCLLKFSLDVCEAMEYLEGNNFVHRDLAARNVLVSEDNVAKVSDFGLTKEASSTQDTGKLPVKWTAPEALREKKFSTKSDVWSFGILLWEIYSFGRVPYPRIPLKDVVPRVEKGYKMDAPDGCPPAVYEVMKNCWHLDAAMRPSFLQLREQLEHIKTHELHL

The inhibition is the change of the read-out against control, counted positive when it falls. As for `CNc1cc(Oc2cc(C(=O)Nc3cc(N4CCN(C)CC4)cc(C(F)(F)F)c3)ccc2C)ncn1`, the figures for the inhibition in [1], in assay [2] and in assay [3] were 49.4%, 7.9% and 26.5%, respectively.
With `CCN1CCN(Cc2ccc(NC(=O)c3ccc(C)c(/C=C/c4cnc5[nH]ccc5c4OC)c3)cc2C(F)(F)F)CC1`, the inhibition in assay [4] is -9.9%; in assay [5], 0.7%; in [6] it was above 98%; in assay [7] it was 2.8%; in [8], 11.8%; in [9], 13.7%. In addition, the inhibition is 5% in [10]; 15.4% in [11]; -1.5% in assay [12]; 4.7% in assay [13]; -2% in assay [14].
`CNc1cc(Oc2cc(C(=O)Nc3cc(-n4cnc(C)c4)cc(C(F)(F)F)c3)ccc2C)ncn1`: the results for the inhibition in [1] and in assay [2] were 59.7% and 0.3%, respectively.
In the case of `CCN1CCN(Cc2ccc(NC(=O)c3ccc(C)c(Oc4ccnc5[nH]ccc45)c3)cc2C(F)(F)F)CC1`, the inhibition was 3.1% in assay [4]; 12% in [5]; above 95% in assay [6]; -0.4% in assay [7]; -4.8% in [8]; 13.1% in [9]. Besides, the inhibition amounted to 2.4% in assay [10]; 12.4% in assay [11]; 11.2% in assay [12]; 0.9% in assay [13]; 9.3% in [14]. Moreover, the inhibition result in assay [3] was “inactive”.
